Structures can show the parent of a compound that is named as a salt.

One experiment is filed under the species Cavia porcellus. Description: Ability to prevent constrictions induced by SRS-A (slow reacting substance of anaphylaxis) in guinea pig ileum. It is filed as functional. The gist of the method: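 Ileum segments (1.5 cm) from 200–250 g guinea pigs are held in Tyrode's solution with 10^-6 M atropine sulfate and 10^-6 M pyrilamine maleate, at 37 °C, aerated with 95% O2/5% CO2. SRS-A comes from egg albumin challenge of chopped lung from actively sensitized guinea pigs, dosed to give 50% of maximal isotonic contraction. Compound is added 3 min before challenge. Three concentrations (10–90% inhibition) are run in duplicate, and IC50 is taken from the log dose-response curve.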
Consider `CC(C)c1ccc2nc3ccc(C(=O)NCCN(c4ccccc4)c4ccccc4)cn3c(=O)c2c1`, for which half-maximal inhibition (IC50) was put at 10000 nM.

Turning to `CC(C)c1ccc2nc3ccc(C(=O)NCCNc4ccccc4)cn3c(=O)c2c1`, the IC50 (usually the point on the concentration scale where inhibition reaches its midpoint) was determined as 2500 nM. Same read-out and setting: the figure for `CCC(C)c1ccc2nc3ccc(C(=O)NCCN(CC)CC)cn3c(=O)c2c1` (stereo not drawn) is 10000 nM; for `CC(C)c1ccc2nc3ccc(C(=O)NCCN4CCN(C(c5ccccc5)c5ccccc5)CC4)cn3c(=O)c2c1` it is 1000 nM. The molecule `CCN(CC)CCOC(=O)c1ccc2nc3ccc(C(C)C)cc3c(=O)n2c1` had an IC50 of 4000 nM. In turn, `CC(C)c1ccc2nc3ccc(C(=O)NCCN4C(C)(C)CCCC4(C)C)cn3c(=O)c2c1` showed an IC50 of 1000 nM. Molecule `CC(C)c1ccc2nc3ccc(C(=O)NCCN4CCC(c5ccccc5)CC4)cn3c(=O)c2c1` displayed an IC50 of 1000 nM.

With `CC(C)c1ccc2nc3ccc(C(=O)NCCN4CCN(c5ccccc5)CC4)cn3c(=O)c2c1`, 1000 nM corresponded to half-maximal inhibition (IC50).

`CCN(CC)CCNC(=O)c1ccc2nc3ccc(CC(C)C)cc3c(=O)n2c1` gave an IC50 of 1000 nM. Consider `CCN(CC)CCNC(=O)c1ccc2nc3ccc(C(C)(C)C)cc3c(=O)n2c1`, for which the IC50 was found to be 10000 nM. For the molecule `CC(C)c1ccc2nc3ccc(C(=O)OCCN4CCCCC4)cn3c(=O)c2c1`, the IC50 was found to be 6000 nM. The same measure, in the same setting: the figure for `CC(C)c1ccc2nc3ccc(C(=O)NCCN(C(C)C)C(C)C)cn3c(=O)c2c1` is 1000 nM. The molecule `CCN(CC)CCNC(=O)c1ccc2nc3ccc(C(C)C)cc3c(=O)n2c1` showed an IC50 of 5000 nM. The same measure, in the same setting: the figure for `CCN(CC)CC(C)OC(=O)c1ccc2nc3ccc(C(C)C)cc3c(=O)n2c1` (stereo not drawn) is 10000 nM. In turn, `CC(C)c1ccc2nc3ccc(C(=O)NCCN4CCC(Cc5ccccc5)CC4)cn3c(=O)c2c1` registered an IC50 of 1000 nM. In turn, `CC(C)c1ccc2nc3ccc(C(=O)NCCN(C4CCCCC4)C4CCCCC4)cn3c(=O)c2c1` came in with an IC50 of 2000 nM. `CCCc1c(OCC(O)COc2ccc3c(=O)cc(C(=O)O)oc3c2CCC)ccc(C(C)=O)c1O` (stereo not drawn) [FPL-55712 SODIUM SALT] had a 50% inhibitory concentration (IC50) of 35 nM.

For the next experiment, the species on record is Cavia porcellus. The experiment in a line: Ability to prevent constrictions induced by SRS-A (slow reacting substance of anaphylaxis) in guinea pig ileum at a concentration of 1x 10E-5 M. It is filed as functional.
As to `CCCCCOC(=O)c1ccc2nc3ccc(C(C)C)cc3c(=O)n2c1`, the inhibition (as a rule, the share of the control response that was lost under treatment) at 10 µM was determined as 10%. For `CC(C)c1ccc2nc3ccc(C(=O)NCCN4CCN(C)CC4)cn3c(=O)c2c1`, the inhibition at 10 µM is 34%. For the molecule `CC(C)c1ccc2nc3ccc(C(=O)NCCN4CCCCC4)cn3c(=O)c2c1`, the inhibition at 10 µM turned out to be 15%. `CCN(CC)CCOC(=O)c1ccc2nc3ccc(SC)cc3c(=O)n2c1` gave an inhibition at 10 µM of 0%. On the same count and under the same terms, the figure for `CC(C)c1ccc2nc3ccc(C(=O)NCCN(C)C)cn3c(=O)c2c1` is 42%; for `CCN(CC)CCNC(=O)c1ccc2nc3ccc(C(C)C)cn3c(=O)c2c1` it is 6%. The same measure, in the same setting: the figure for `CCN(CC)CCOC(=O)c1ccc2nc3ccc(OC(C)C)cc3c(=O)n2c1` is 17%; for `CCN(CC)CCOC(=O)c1ccc2nc3ccc(OC)cc3c(=O)n2c1` it is 0%. Molecule `CCN(CC)CCOC(=O)c1ccc2nc3ccc(C)cc3c(=O)n2c1` displayed an inhibition at 10 µM of 11%. Consider `CCN(CC)CCCNC(=O)c1ccc2nc3ccc(C(C)C)cc3c(=O)n2c1`, for which at 10 µM the inhibition was 37%. The molecule `CCN(CC)CCOC(=O)c1ccc2nc3ccc(C(C)C)cn3c(=O)c2c1` came in with an inhibition at 10 µM of 5%.

These data come from ChEMBL document CHEMBL1122396, “Antagonists of slow-reacting substance of anaphylaxis. 1. Pyrido[2,1-b]quinazolinecarboxylic acid derivatives” (J Med Chem, 1983).
